Experimental data taken from ChEMBL document CHEMBL3861957, “Straightforward synthesis of 2,4,6-trisubstituted 1,3,5-triazine compounds targeting cysteine cathepsins K and S” (Eur J Med Chem, 2016).

Experiments:
[1] = target: T1, Cathepsin K (Homo sapiens, UniProt P43235); assay: Inhibition of human cathepsin K expressed in Pichia pastoris using Z-Phe-Arg-AMC as substrate after 30 mins by spectromicrofluorimetric method
T1 sequence (P43235 whole entry): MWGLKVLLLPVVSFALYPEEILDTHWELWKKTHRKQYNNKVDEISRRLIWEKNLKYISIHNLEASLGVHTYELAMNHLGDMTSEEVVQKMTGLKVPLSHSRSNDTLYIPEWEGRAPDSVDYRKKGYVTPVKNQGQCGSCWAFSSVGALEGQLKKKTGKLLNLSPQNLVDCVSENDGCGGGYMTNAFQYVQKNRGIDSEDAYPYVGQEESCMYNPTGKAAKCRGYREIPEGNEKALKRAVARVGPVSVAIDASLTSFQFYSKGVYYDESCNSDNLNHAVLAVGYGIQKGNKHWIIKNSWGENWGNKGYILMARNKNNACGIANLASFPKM
Outline: (§1)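 Enzyme (0.5 nM) preincubated 30 min at 37 °C with inhibitor (0-250 nM) in 0.1 M sodium acetate pH 5.5, 2 mM DTT, 0.01% Brij35. Residual activity on Z-Phe-Arg-AMC at 2.5, 5 and 10 µM, fluorescence ex 350/em 460 nm. IC50 averaged from slopes. Triplicate, repeated three times.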

[2] = target: Cathepsin B (Homo sapiens, UniProt P07858); assay: Inhibition of human cathepsin B using Z-Phe-Arg-AMC as substrate after 30 mins by spectromicrofluorimetric method; outline: as §1
[3] = target: Procathepsin L (Homo sapiens, UniProt P07711); assay: Inhibition of human cathepsin L using Z-Phe-Arg-AMC as substrate after 30 mins by spectromicrofluorimetric method; outline: as §1
Procathepsin L, sequence (P07711 whole entry): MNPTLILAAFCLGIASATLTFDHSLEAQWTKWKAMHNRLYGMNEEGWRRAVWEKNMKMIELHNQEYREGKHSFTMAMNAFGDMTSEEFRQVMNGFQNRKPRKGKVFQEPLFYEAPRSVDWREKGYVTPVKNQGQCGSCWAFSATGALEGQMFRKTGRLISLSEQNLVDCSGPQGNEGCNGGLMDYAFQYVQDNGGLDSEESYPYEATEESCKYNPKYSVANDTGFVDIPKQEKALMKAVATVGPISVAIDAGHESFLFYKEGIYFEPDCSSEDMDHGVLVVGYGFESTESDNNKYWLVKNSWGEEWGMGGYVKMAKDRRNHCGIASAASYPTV

[4] = target: Cathepsin S (Homo sapiens, UniProt P25774); assay: Inhibition of human cathepsin S using Z-LR-AMC as substrate after 30 mins by spectromicrofluorimetric method
Cathepsin S, sequence (P25774 whole entry): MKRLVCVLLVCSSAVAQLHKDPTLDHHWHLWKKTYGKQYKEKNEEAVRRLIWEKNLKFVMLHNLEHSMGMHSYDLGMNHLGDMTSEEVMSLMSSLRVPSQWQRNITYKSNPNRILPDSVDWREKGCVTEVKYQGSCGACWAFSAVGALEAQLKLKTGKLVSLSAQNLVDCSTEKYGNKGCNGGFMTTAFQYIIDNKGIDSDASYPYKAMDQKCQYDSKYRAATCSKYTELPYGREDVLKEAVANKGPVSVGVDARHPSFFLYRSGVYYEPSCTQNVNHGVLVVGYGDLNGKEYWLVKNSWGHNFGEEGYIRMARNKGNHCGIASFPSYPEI
Outline: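 Cathepsin S (0.5 nM) preincubated 30 min at 37 °C with inhibitor (0-250 nM) in 0.1 M sodium acetate pH 5.5 containing 2 mM DTT and 0.01% Brij35. Residual activity read with Z-LR-AMC at 2.5, 5 and 10 µM, fluorescence ex 350/em 460 nm. IC50 averaged from slopes. Triplicate, repeated three times.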

| SMILES | IC50 [1] | IC50 [2] | IC50 [3] | IC50 [4] |
| --- | --- | --- | --- | --- |
| N#Cc1nc(Nc2ccc(C(F)(F)F)cc2)nc(N2CCNCC2)n1 | 28 nM | – | – | 23 nM |
| N#Cc1nc(NC[C@H](O)c2ccccc2)nc(NC2CCCCC2)n1 | 70 nM | – | – | 23 nM |
| COc1ccc(Nc2nc(C#N)nc(NC3CCCCC3)n2)cc1 | 23 nM | – | 226 nM | 136 nM |
| N#Cc1nc(Nc2ccc([N+](=O)[O-])cc2)nc(NC2CCCCC2)n1 | 17 nM | – | 136 nM | 90 nM |
| N#Cc1ccc(Nc2nc(C#N)nc(N3CCNCC3)n2)cc1 | 28 nM | 57 nM | 113 nM | – |
| COc1ccc(Nc2nc(C#N)nc(N3CCNCC3)n2)cc1 | 17 nM | 45 nM | 17 nM | 17 nM |
| N#Cc1nc(Nc2ccc(C(F)(F)F)cc2)nc(NC2CCCCC2)n1 | 34 nM | – | – | 102 nM |
| N#Cc1nc(NCCc2ccccc2)nc(NC2CCCCC2)n1 | 80 nM | – | – | 23 nM |

The remaining molecules from weak to strong by IC50 [1], led by results:

| IC50 [1] | IC50 [2] | IC50 [3] | IC50 [4] | SMILES |
| --- | --- | --- | --- | --- |
| 68 nM | 136 nM | 45 nM | 23 nM | N#Cc1nc(NC[C@H](O)c2ccccc2)nc(N2CCNCC2)n1 |
| 67 nM | – | – | 23 nM | N#Cc1ccc(Nc2nc(C#N)nc(NC3CCCCC3)n2)cc1 |
| 60 nM | – | – | 23 nM | Cc1cccc(CNc2nc(C#N)nc(NC3CCCCC3)n2)c1 |
| 23 nM | 57 nM | – | 17 nM | Cc1cccc(CNc2nc(C#N)nc(N3CCNCC3)n2)c1 |
| 17 nM | 34 nM | 17 nM | 17 nM | N#Cc1nc(Nc2cccc([N+](=O)[O-])c2)nc(N2CCNCC2)n1 |
| 17 nM | 79 nM | 23 nM | 28 nM | N#Cc1nc(Nc2cccc([N+](=O)[O-])c2)nc(NC2CCCCC2)n1 |
| 17 nM | – | 17 nM | 23 nM | N#Cc1nc(Nc2ccc([N+](=O)[O-])cc2)nc(N2CCNCC2)n1 |
